Here are results for 13 molecules from PMC8992012 (Bioorganic & medicinal chemistry, 2021).

For the test, the system named is NF-κB. In words: NF-κB activation using THP1-Blue NF-κB cells. It counts as cell-based, human. The settings on record: for activation at 5 µM: Homo sapiens, 20 h, read-out: NF-κB SEAP Compound alone % Activation; for NF-κB activity (in words, SAR text to Table 1): compound alone, 5 μM, 20h. Summed up: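 THP1-Blue NF-κB cells carry a stably integrated NF-κB-inducible SEAP. They were plated at 10^5 cells/well in RPMI with 10% FBS, penicillin, streptomycin and Normocin, then treated for 20 h with 5 μM test compound (0.5% DMSO final), alone or with LPS at 10 ng/mL. Supernatant SEAP was read colorimetrically at 630 nm. Signals were two-point normalized: baseline (vehicle or LPS) 100%, reference hit 200%.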

Turning to `Cc1ccccc1-c1csc(NC(=O)c2ccc(S(=O)(=O)N3CCCCC3)cc2)n1` [Compound 12b, 4-(piperidin-1-ylsulfonyl)-N-(4-(o-tolyl)thiazol-2-yl)benzamide], the activation at 5 µM is 100% and the “NF-κB activity (in words, SAR text to Table 1)” value (shortened to “NF-κB activity”) is “inactive”.
The like results for `Cc1cccc(-c2csc(NC(=O)c3ccc(S(=O)(=O)N4CCCCC4)cc3)n2)c1` [Compound 12c, 4-(piperidin-1-ylsulfonyl)-N-(4-(m-tolyl)thiazol-2-yl)benzamide] were, in that order, 100% and “inactive”.
Turning to `Cc1ccc(Br)cc1-c1csc(NC(=O)c2ccc(S(=O)(=O)N3CCCCC3)cc2)n1` [Compound 12e, N-(4-(5-bromo-2-methylphenyl)thiazol-2-yl)-4-(piperidin-1-ylsulfonyl)benzamide], the “NF-κB activity” value is given as “active”.
As for `Cc1ccc(C)c(Cc2csc(NC(=O)c3ccc(S(=O)(=O)N4CCCCC4)cc3)n2)c1` [Compound 12f, N-(4-(2,5-dimethylbenzyl)thiazol-2-yl)-4-(piperidin-1-ylsulfonyl)benzamide], the “NF-κB activity” value is “inactive”.
`Cc1csc(NC(=O)c2ccc(S(=O)(=O)N3CCCCC3)cc2)n1` [Compound 12g, N-(4-methylthiazol-2-yl)-4-(piperidin-1-ylsulfonyl)benzamide]: the activation at 5 µM amounted to 100% and the “NF-κB activity” value is on record as “None of these molecules had any NF-κB activity”.
The like results for `CCc1csc(NC(=O)c2ccc(S(=O)(=O)N3CCCCC3)cc2)n1` [Compound 12h, N-(4-ethylthiazol-2-yl)-4-(piperidin-1-ylsulfonyl)benzamide] were, in that order, 100% and “None of these molecules had any NF-κB activity”.
For `CCCc1csc(NC(=O)c2ccc(S(=O)(=O)N3CCCCC3)cc2)n1` [Compound 12i, 4-(piperidin-1-ylsulfonyl)-N-(4-propylthiazol-2-yl)benzamide], in that order: 100% and “None of these molecules had any NF-κB activity”.
With `CC(C)(C)Cc1csc(NC(=O)c2ccc(S(=O)(=O)N3CCCCC3)cc2)n1` [Compound 12j, N-(4-neopentylthiazol-2-yl)-4-(piperidin-1-ylsulfonyl)benzamide], the “NF-κB activity” value was “None of these molecules had any NF-κB activity”.
Consider `CC(C)(C)c1csc(NC(=O)c2ccc(S(=O)(=O)N3CCCCC3)cc2)n1` [Compound 12k, N-(4-(tert-butyl)thiazol-2-yl)-4-(piperidin-1-ylsulfonyl)benzamide], for which the “NF-κB activity” value was “None of these molecules had any NF-κB activity”.
On the same count and under the same terms, as for `Cc1cccc(-c2csc(NC(=O)c3ccc(S(=O)(=O)N4CCCCC4)cc3)n2)c1C` [Compound 12l, N-(4-(2,3-dimethylphenyl)thiazol-2-yl)-4-(piperidin-1-ylsulfonyl)benzamide], the entry is “retained activity”; as for `Cc1cc(C)cc(-c2csc(NC(=O)c3ccc(S(=O)(=O)N4CCCCC4)cc3)n2)c1` [Compound 12o, N-(4-(3,5-dimethylphenyl)thiazol-2-yl)-4-(piperidin-1-ylsulfonyl)benzamide], “inactive”; as for `Cc1cccc(C)c1-c1csc(NC(=O)c2ccc(S(=O)(=O)N3CCCCC3)cc2)n1` [Compound 12p, N-(4-(2,6-dimethylphenyl)thiazol-2-yl)-4-(piperidin-1-ylsulfonyl)benzamide], “retained activity”.
On the same count and under the same terms, the same measure for `O=C(Nc1nc(-c2cccc3ccccc23)cs1)c1ccc(S(=O)(=O)N2CCCCC2)cc1` [Compound 12q, N-(4-(naphthalen-1-yl)thiazol-2-yl)-4-(piperidin-1-ylsulfonyl)benzamide]: “equally potent”.
